Columns and labels:
[1] = target: T1, Isopenicillin N synthase (Penicillium chrysogenum) (UniProt P08703); experiment: Anti-micrococcus luteus activity was tested for inhibition of isopenicillin N synthetase.; settings: Penicillium chrysogenum (Penicillium notatum)
T1 sequence (whole entry): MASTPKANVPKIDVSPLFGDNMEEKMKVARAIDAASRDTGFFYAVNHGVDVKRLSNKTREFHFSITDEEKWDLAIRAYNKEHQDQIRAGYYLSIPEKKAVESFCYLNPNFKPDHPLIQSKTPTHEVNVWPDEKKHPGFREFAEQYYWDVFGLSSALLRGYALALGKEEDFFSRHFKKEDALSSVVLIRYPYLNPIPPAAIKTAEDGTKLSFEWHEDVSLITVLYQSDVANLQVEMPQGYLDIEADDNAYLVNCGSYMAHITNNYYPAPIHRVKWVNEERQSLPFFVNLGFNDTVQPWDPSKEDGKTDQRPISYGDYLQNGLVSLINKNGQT
In short: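 Peptide added at a known amount to a standard IPNS reaction mixture with ACV as substrate before starting the reaction with enzyme. Applied to peptides not converted to an anti-M. luteus product. Percent inhibition derived from the ratio of reaction rates with and without the peptide.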

[2] = Antibiotic activity against Micrococcus luteus (ATCC 9341 strain); type: functional
In short: (§1)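 Peptides at 0.3 mM incubated with purified IPNS in Tris-HCl pH 8.0 containing KCl, MgSO4, FeSO4, ascorbate and DTT, at 25 °C for 2–20 min in quadruplicate, then stopped with ethanol. Samples with and without penicillinase went into wells on M. luteus ATCC 9341 lawns, incubated overnight at 37 °C, and inhibition zones were read. Peptides giving no product were retested for 1 h at 3 mM.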

Micrococcus luteus = experiment: In vitro antibiotic activity against Micrococcus luteus(ATCC 9341 stain).; type: functional, organism-based; in short: as §1

| Activity [1] | SMILES | Antibiotic activity [2] | Antibiotic activity (Micrococcus luteus) |
| --- | --- | --- | --- |
| No activity | N[C@@H](CCCC(=O)N[C@@H](CSSC[C@H](NC(=O)CCC[C@H](N)C(=O)O)C(=O)N[C@H](COCc1ccccc1)C(=O)O)C(=O)N[C@H](COCc1ccccc1)C(=O)O)C(=O)O | No activity | – |
| No activity | CC(C)[C@@H](NC(=O)[C@H](CS)NC(=O)[C@@H](N)CCC(=O)O)C(=O)O | No activity | – |
| – | CC(C)[C@@H](NC(=O)[C@H](CSSC[C@H](NC(=O)COc1ccccc1)C(=O)N[C@@H](C(=O)O)C(C)C)NC(=O)COc1ccccc1)C(=O)O | – | Yes |
| No activity | N[C@@H](CCCC(=O)NC(CSSCC(NC(=O)CCC[C@H](N)C(=O)O)C(=O)NC1(C(=O)O)CCCC1)C(=O)NC1(C(=O)O)CCCC1)C(=O)O (stereo partly drawn) | No activity | – |
| – | CS(=O)(=O)C[C@@H](NC(=O)C(CSSCC(NC(=O)CCC[C@H](N)C(=O)O)C(=O)N[C@H](CS(C)(=O)=O)C(=O)O)NC(=O)CCC[C@H](N)C(=O)O)C(=O)O (stereo partly drawn) | No activity | – |
| – | CC(C)[C@@H](NC(=O)[C@H](CSSC[C@H](NC(=O)CCCCC(=O)O)C(=O)N[C@@H](C(=O)O)C(C)C)NC(=O)CCCCC(=O)O)C(=O)O | – | Yes |
| – | N[C@@H](CCCC(=O)NC(CSSCC(NC(=O)CCC[C@H](N)C(=O)O)C(=O)N[C@H](CC(=O)O)C(=O)O)C(=O)N[C@H](CC(=O)O)C(=O)O)C(=O)O (stereo partly drawn) | No activity | – |
| No activity | CC(C)[C@@H](NC(=O)[C@H](CSSC[C@H](NC(=O)[C@@H]1CCCN1C(=O)CN)C(=O)N[C@@H](C(=O)O)C(C)C)NC(=O)[C@@H]1CCCN1C(=O)CN)C(=O)O | No activity | – |
| – | C[S+]([O-])C[C@@H](NC(=O)C(CSSCC(NC(=O)CCC[C@H](N)C(=O)O)C(=O)N[C@H](C[S+](C)[O-])C(=O)O)NC(=O)CCC[C@H](N)C(=O)O)C(=O)O (stereo partly drawn) | No activity | – |
| No activity | CC(C)[C@@H](NC(=O)[C@H](CSSC[C@H](NC(=O)CCc1cccc(O)c1)C(=O)N[C@@H](C(=O)O)C(C)C)NC(=O)CCc1cccc(O)c1)C(=O)O | – | Yes |
| – | CC(C)C(NC(=O)C(CS)NC(=O)CCC[C@H](N)C(=O)O)S(=O)(=O)O (stereo partly drawn) | No activity | – |
| No activity | CC(C)[C@@H](NC(=O)[C@H](CS)NC(=O)CC[C@H](N)C(=O)O)C(=O)O | No activity | – |
| No activity | C=CC[C@H](NC(=O)CCC[C@H](N)C(=O)O)C(=O)N[C@@H](C(=O)O)C(C)C | No activity | – |
| – | CC(C)[C@@H](NC(=O)[C@H](Cc1c[nH]cn1)NC(=O)CCC[C@H](N)C(=O)O)C(=O)O | No activity | – |
| No activity | N[C@@H](CCCC(=O)NC(CSSCC(NC(=O)CCC[C@H](N)C(=O)O)C(=O)N[C@@H](C(=O)O)C1CCCCC1)C(=O)N[C@@H](C(=O)O)C1CCCCC1)C(=O)O (stereo partly drawn) | No activity | – |
| No activity | CC(C)[C@@H](NC(=O)[C@@H]1CSC(C)(C)N1C(=O)CCC[C@H](N)C(=O)O)C(=O)O | No activity | – |
| – | N[C@@H](CCCC(=O)NC(CSSCC(NC(=O)CCC[C@H](N)C(=O)O)C(=O)N[C@H](CC1CNc2ccccc21)C(=O)O)C(=O)N[C@H](CC1CNc2ccccc21)C(=O)O)C(=O)O (stereo partly drawn) | No activity | – |
| – | CC(C)[C@@H](NC(=O)[C@H](CSSC[C@H](NC(=O)Cc1cccc(C(=O)O)c1)C(=O)N[C@@H](C(=O)O)C(C)C)NC(=O)Cc1cccc(C(=O)O)c1)C(=O)O | – | Yes |
| No activity | CC(NC(=O)CCC[C@H](N)C(=O)O)C(=O)N[C@@H](C(=O)O)C(C)(C)S (stereo partly drawn) | – | – |

| Activity [1] | SMILES | Antibiotic activity [2] | Antibiotic activity (Micrococcus luteus) |
| --- | --- | --- | --- |
| No activity | COCC(COC)[C@H](NC(=O)C(CSSCC(NC(=O)CCC[C@H](N)C(=O)O)C(=O)N[C@H](C(=O)O)C(COC)COC)NC(=O)CCC[C@H](N)C(=O)O)C(=O)O (stereo partly drawn) | No activity | – |
| – | CSC[C@@H](NC(=O)C(CSSCC(NC(=O)CCC[C@H](N)C(=O)O)C(=O)N[C@H](CSC)C(=O)O)NC(=O)CCC[C@H](N)C(=O)O)C(=O)O (stereo partly drawn) | No activity | – |
| No activity | COCC(COC)[C@@H](NC(=O)C(CSSCC(NC(=O)CCC[C@H](N)C(=O)O)C(=O)N[C@@H](C(=O)O)C(COC)COC)NC(=O)CCC[C@H](N)C(=O)O)C(=O)O (stereo partly drawn) | No activity | – |
| No activity | CC(C)[C@@H](NC(=O)[C@H](CSSC[C@H](NC(=O)c1cccc(CC(=O)O)c1)C(=O)N[C@@H](C(=O)O)C(C)C)NC(=O)c1cccc(CC(=O)O)c1)C(=O)O | No activity | – |
| No activity | N[C@@H](CCCC(=O)NC(CSSCC(NC(=O)CCC[C@H](N)C(=O)O)C(=O)N[C@H](COCc1ccccc1)C(=O)O)C(=O)N[C@H](COCc1ccccc1)C(=O)O)C(=O)O (stereo partly drawn) | No activity | – |
| No activity | C=C(NC(=O)CCC[C@H](N)C(=O)O)C(=O)N[C@H](COCc1ccccc1)C(=O)O | No activity | – |
| – | N[C@@H](CCCC(=O)NC(CSSCC(NC(=O)CCC[C@H](N)C(=O)O)C(=O)NC(Cc1cccs1)C(=O)O)C(=O)NC(Cc1cccs1)C(=O)O)C(=O)O (stereo partly drawn) | No activity | – |
| – | N[C@@H](CCCC(=O)NC(CSSCC(NC(=O)CCC[C@H](N)C(=O)O)C(=O)N[C@H](Cc1ccccc1)C(=O)O)C(=O)N[C@H](Cc1ccccc1)C(=O)O)C(=O)O (stereo partly drawn) | No activity | – |
| – | CC(C)[C@@H](NC(=O)[C@H](CCS)NC(=O)CCC[C@H](N)C(=O)O)C(=O)O | No activity | – |
| – | CC(C)[C@H](NC(=O)CCC[C@H](N)C(=O)O)C(=O)N[C@@H](C(=O)O)C(C)C | No activity | – |
| – | N[C@@H](CCCC(=O)NC(CSSCC(NC(=O)CCC[C@H](N)C(=O)O)C(=O)N[C@@H](Cc1cccs1)C(=O)O)C(=O)N[C@@H](Cc1cccs1)C(=O)O)C(=O)O (stereo partly drawn) | No activity | – |
| – | COC(=O)CCCCC(=O)N[C@@H](CSSC[C@H](NC(=O)CCCCC(=O)OC)C(=O)N[C@@H](C(=O)O)C(C)C)C(=O)N[C@@H](C(=O)O)C(C)C | – | Yes |
| – | CC(C)[C@@H](NC(=O)[C@H](CS)NC(=O)Cc1ccccc1CN)C(=O)O | – | Yes |
| – | N[C@@H](CCCC(=O)NC(CSSCC(NC(=O)CCC[C@H](N)C(=O)O)C(=O)N[C@H](CO)C(=O)O)C(=O)N[C@H](CO)C(=O)O)C(=O)O (stereo partly drawn) | – | Yes |
| – | CC(C)[C@@H](NC(=O)[C@H](CSSC[C@H](NC(=O)Cc1ccccc1)C(=O)N[C@@H](C(=O)O)C(C)C)NC(=O)Cc1ccccc1)C(=O)O | – | Yes |
| – | CC(C)=C(NC(=O)C(CS)NC(=O)CCC[C@H](N)C(=O)O)C(=O)O (stereo partly drawn) | No activity | – |
| – | N[C@@H](CCCC(=O)NC(CSSCC(NC(=O)CCC[C@H](N)C(=O)O)C(=O)N[C@H](Cc1cccs1)C(=O)O)C(=O)N[C@H](Cc1cccs1)C(=O)O)C(=O)O (stereo partly drawn) | No activity | – |
| – | NC(=O)C[C@@H](NC(=O)C(CSSCC(NC(=O)CCC[C@H](N)C(=O)O)C(=O)N[C@H](CC(N)=O)C(=O)O)NC(=O)CCC[C@H](N)C(=O)O)C(=O)O (stereo partly drawn) | No activity | – |
| No activity | CC(Cl)[C@@H](NC(=O)C(CSSCC(NC(=O)CCC[C@H](N)C(=O)O)C(=O)N[C@@H](C(=O)O)C(C)Cl)NC(=O)CCC[C@H](N)C(=O)O)C(=O)O (stereo partly drawn) | No activity | – |
